# The list is not random: actives were taken first. Their share in the collection is about 3.3%.
# rCAG RNA binder: binders of r(CAG) RNA repeats, primary screen, biochemical, fluorescence. r(CAG) RNA repeat, TO-PRO-1 dye displacement fluorescence. inhibition, % at 3 µM. actives 1.3% (n = 370,000). AID 651821, 2012;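 active = inhibition above the plate cutoff, the mean of all test compounds on that plate plus 3 SD, cut at about 35% in these data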;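 also: 0% = DMSO alone and 100% = 100 µM mitoxantrone as full dye displacement; higher means more dye released from RNA so lower well fluorescence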
# PRMT1 FP inh: PRMT1 methyltransferase inhibitors, primary screen, biochemical, fluorescence polarization | Protein arginine N-methyltransferase 1 (Homo sapiens), Q99873 | recombinant PRMT1, activity-based probe fluorescence polarization | inhibition, % at 2.79 µM | actives 1.3% (n = 370,000) | AID 652257, 2013;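 active = inhibition above about 21% made by adding two undisclosed values, limit read from the data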
# ABHD4 inh: ABHD4 inhibitors, primary screen, biochemical, fluorescence polarization, mouse; AID 720543, 2013; inhibition, % at 8.92 µM; purified mABHD4, FP-Rh probe fluorescence polarization; actives 0.54% (n = 370,000); (Lyso)-N-acylphosphatidylethanolamine lipase (Mus musculus), Q8VD66;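 active = inhibition exceeding the mean over every tested compound plus 3 SD, cut at about 30% in these data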;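 also: 0% = plate median of compound wells and 100% = S159A mutant with DMSO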
#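 Assay system: Wild-type mouse ABHD4 protein | Medium: HEPES pH 7.0 buffer, 150 mM NaCl, 0.01% Pluronic F-127 | Incubation: Enzyme–compound pre-incubation 45 min, then probe 60 min, both 25 °C | Technique: Fluorescence polarization with parallel and perpendicular emission, 525/598 nm | Evaluation: % inhibition of FP-Rh probe binding versus controls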
# HTRA1 inh: HTRA1 serine protease inhibitors, primary screen, biochemical, fluorescence polarization, HTS; recombinant HTRA1, FP-rhodamine activity-based probe; inhibition, % at 5.96 µM; actives 0.5% (n = 340,000); AID 504803, 2011; in the data active = inhibition above about 36%;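 also: 0% = enzyme with DMSO and 100% = wells lacking enzyme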
# Target sequence (Q92743 whole entry, looked up): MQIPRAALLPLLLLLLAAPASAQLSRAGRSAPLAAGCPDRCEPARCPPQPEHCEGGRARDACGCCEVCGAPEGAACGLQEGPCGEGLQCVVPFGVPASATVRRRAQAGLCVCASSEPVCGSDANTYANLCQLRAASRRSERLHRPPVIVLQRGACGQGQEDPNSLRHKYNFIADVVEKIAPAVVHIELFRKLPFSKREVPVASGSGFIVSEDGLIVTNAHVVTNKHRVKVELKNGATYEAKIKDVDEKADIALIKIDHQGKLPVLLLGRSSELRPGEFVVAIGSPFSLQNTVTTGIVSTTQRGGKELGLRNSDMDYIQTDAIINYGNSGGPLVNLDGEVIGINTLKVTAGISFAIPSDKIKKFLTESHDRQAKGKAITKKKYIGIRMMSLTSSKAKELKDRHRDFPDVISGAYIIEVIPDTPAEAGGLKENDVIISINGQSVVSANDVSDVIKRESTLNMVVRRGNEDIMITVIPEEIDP
# SIAE primary: human SIAE inhibitors, primary screen, biochemical, fluorescence polarization, FP-Rh probe, 1536-well HTS. Sialate O-acetylesterase (Homo sapiens), Q9HAT2. SIAE FP-Rh probe binding. inhibition, % at 9.66 µM. actives 0.69% (n = 370,000). AID 1053197, 2014;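 active = inhibition above a cutoff: mean of compounds within the control limits plus 3 SD of those, cut at about 17% in these data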;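 also: 0% = plate median of compound wells and 100% = probe without SIAE protein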
# * marks the source's active call; other numbers are inactive results; · = no result given.
SMILES,rCAG RNA binder,PRMT1 FP inh,ABHD4 inh,HTRA1 inh,SIAE primary
CCC1=NN(C(=O)c2ccccc2[N+](=O)[O-])C(O)(c2ccccc2)C1 (stereo unspecified),1,-1,9,5,-5
COc1ccc(S(=O)(=O)N2CCC(C(=O)N(C)Cc3ccc(C)o3)CC2)cc1OC,8,24*,5,-1,1
O=C(/C=C\c1ccc(-c2ccccc2)o1)c1ccccc1,14,26*,6,-3,-1
CCOc1ccc(NS(=O)(=O)c2ccc3ncsc3c2)cc1,0,0,-7,-4,6
O=C(Nc1nc2c(F)cccc2s1)C1CC1,1,3,3,-5,0
Cn1c(=O)[nH]c(=O)c2c1nc(SCCN1CCCCC1)n2Cc1ccccc1,-6,-5,6,0,4
Cc1nc(N)sc1-c1csc(Nc2ccccn2)n1,20,23*,20,24,2
CCC[C@H]1[C@@H](OC(=O)NCc2cccs2)CC[C@@]23CCCN2C(=O)CCC[C@@H]13,·,-1,-1,·,2
O=C(c1nc2ccc(Cl)cn2c1CN1CCCC1)N1CCc2ccccc2C1,5,24*,1,8,0
Oc1ccc(Cl)cc1C=Nc1ccccc1Br,-1,-2,4,5,-7
Nc1nc2c(ncn2[C@@H]2O[C@H](C(=O)N[C@H](Cc3ccccc3)C(=O)NCc3ccccc3)[C@@H](O)[C@H]2O)c(=O)[nH]1,6,2,2,·,5
CCc1c(O)nc(SCC(=O)c2ccccc2)n(-c2ccccc2)c1=O,4,24*,0,8,5
CN(c1ccc(OCC(=O)Nc2ccccc2C(=O)O)cc1)S(=O)(=O)c1ccc(Cl)cc1,55*,2,-6,-7,-11
O=C(CCC(=O)Nc1ccc(Cl)cc1Cl)N/N=C/c1ccc([N+](=O)[O-])o1,26,24*,4,·,14
CCOC(=O)[C@@]12CCCC3=C1N(CCC3)C(=O)[C@H]2CC(=O)N1CCN(C(=O)C2CC2)CC1,-4,1,0,·,0
Cc1cc(=O)c2c(O)c(O)ccc2o1,8,23*,23,18,3
O=C(CSC1=NCCS1)Nc1ccccc1F,3,22*,-7,-2,1
COC(=O)[C@]12C[C@H](CC(=O)N3CCC(c4ccccc4)CC3)C(=O)N(Cc3ccccc3)C1=C[C@H](C(C)(C)C)O[C@@H]2C,11,2,0,·,0
COC(=O)c1ccc2nc(-c3ccco3)c(Cc3ccc(OC)cc3C)n2c1,25,22*,-6,·,1
O=C1C(Cl)=C(N2CCOCC2)C(=O)N1c1cccc(C(F)(F)F)c1,-2,22*,6,-28,-1
Nc1ccc(N2CCOCC2)c2nonc12,4,40*,13,19,-6
CC(C(=O)N(C)C1CCS(=O)(=O)C1)N1C(=O)/C(=C/c2ccco2)SC1=S (stereo unspecified),22,24*,13,3,4
O=[N+]([O-])c1ccccc1-c1ccc(CN2CCN(c3ccccc3)CC2)o1,-4,23*,-2,10,-3
COc1ccc(-n2sc3ccc(F)cc3c2=O)cc1,8,87*,29,8,12
C[C@H](CO)N1C[C@H](C)[C@@H](CN(C)C(=O)Nc2ccccc2)Oc2ccc(NC(=O)Cn3cnnn3)cc2C1=O,2,-3,7,2,3
SMILES,rCAG RNA binder,PRMT1 FP inh,ABHD4 inh,HTRA1 inh,SIAE primary
CCOc1ccccc1C(=O)N[C@H](C(=O)OCc1csc(CC(=O)Nc2ccc(C)cc2)n1)C(C)C,5,-1,16,-56,-21
CC(=O)N1CC=C2C(C#N)=C(N)C(C#N)(C#N)C(CCc3ccccc3)C2C1 (stereo unspecified),4,6,6,4,3
O=c1c(Br)ccc(Br)cc1Br,3,62*,12,12,4
CCc1c(O)nc(SCC(=O)NC(C)(C)C)n(-c2ccccc2)c1=O,6,24*,0,-3,-1
CCCCc1c(O)nc(SCCN(C)C)n(-c2ccccc2)c1=O,-1,24*,-3,-3,3
COC(=O)[C@]12C[C@H](CC(=O)NCc3ccc(OC)c(OC)c3)C(=O)N(Cc3ccc(Cl)cc3Cl)C1=C[C@H](C1CCCC1)O[C@@H]2C,10,1,-7,·,6
N#C/C(=C/c1cccn1-c1cccc(C(=O)O)c1)c1ccc(F)cc1,50*,1,-14,-20,3
Cc1c(N2C(=O)/C(=C/c3ccccc3)SC2=S)c(=O)n(-c2ccccc2)n1C,9,9,-8,2,-3
COC(=O)[C@H](C)NC(=O)[C@@H]1CC=C[C@@H]2CCN(CCc3ccccc3)C(=O)[C@@H]21,·,-3,2,·,-1
C=CCn1c(O)c(CN2CCCCC2)c(C)c(C#N)c1=O,8,22*,-7,5,-18
COc1cc2c(cc1OC)-c1cc3ccc4c(c3c[n+]1CC2)OCO4,-67,57*,12,6,8
CCCN1C(=O)c2[nH]nc(-c3ccccc3)c2C1c1ccc(F)cc1 (stereo unspecified),0,22*,-13,·,-7
COC(=O)CCC(=O)OC1(C)C(=O)C2=CN(CCc3ccccn3)C(c3ccc(OC)cc3)=CC2=C(Br)C1=O (stereo unspecified),·,·,·,37*,·
CCN(C(=O)COC(=O)CCC(=O)c1ccccc1)c1c(N)n(Cc2ccccc2)c(=O)[nH]c1=O,6,-2,-5,2,26*
CC(=O)NC1C(=O)N(CCN2CCOCC2)c2ccc(Cl)cc21 (stereo unspecified),-2,22*,9,-1,1
O=[N+]([O-])c1cccc(-c2nnn(C34CC5CC(CC(C5)C3)C4)n2)c1,-1,-3,2,0,-2
CCCn1c(SCC(=O)NNC(=O)c2ccc(OC)cc2)nnc1C(C)C,0,-1,-1,-4,-6
Cc1cccc(NC(=O)CSc2ncnc3sc4c(c23)CCCC4)c1,6,-8,-4,·,-1
COC(=O)[C@H]1C[C@@]2(CC=C(C)C)c3ccccc3N(C(=O)OC(C)(C)C)[C@H]2N1C(=O)OC(C)(C)C,·,-1,-9,·,6
N#C/C(=C/c1ccccc1OCc1ccc(F)cc1)c1ccc(C(=O)O)cc1,32,4,-10,-47,-1
CCN(CC)c1ccc(NC2CC(=O)N(CCc3ccc(OC)cc3)C2=O)cc1 (stereo unspecified),20,2,29,54*,10
CCN1C(=O)N[C@@H](c2cccs2)C(C(C)=O)=C1C,1,-1,14,3,-5
CCCCN1CCS(=O)(=O)N(Cc2cn(Cc3ccccc3Br)nn2)C(C(=O)OC)C1 (stereo unspecified),0,-3,0,·,2
Cc1ccc(NCc2ccccc2OCc2ccccc2F)cc1,-2,2,0,-9,-2
